This is a sample that favours compounds with a hit; in the whole collection about 3.5% have one here.
MrgX1 allo act = positive allosteric modulators of MrgX1, primary screen, HEK293 cells, Fluo-4 calcium flux | B-score at 10 µM | Mas-related G-protein coupled receptor member X1 (Homo sapiens), Q96LB2 | hit rate 0.63% among 310,000 | FDSS; hits give high values | AID 588675, 2011;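 active = plate-corrected calcium response at least 3 library SD above typical, normal starting fluorescence, not activating the receptor alone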;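 note: compound read alongside a low EC10 to EC30 dose of BAM8-22 agonist; peak minus trough fluorescence over baseline measured at the second addition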
Target sequence (Q96LB2 whole entry, looked up): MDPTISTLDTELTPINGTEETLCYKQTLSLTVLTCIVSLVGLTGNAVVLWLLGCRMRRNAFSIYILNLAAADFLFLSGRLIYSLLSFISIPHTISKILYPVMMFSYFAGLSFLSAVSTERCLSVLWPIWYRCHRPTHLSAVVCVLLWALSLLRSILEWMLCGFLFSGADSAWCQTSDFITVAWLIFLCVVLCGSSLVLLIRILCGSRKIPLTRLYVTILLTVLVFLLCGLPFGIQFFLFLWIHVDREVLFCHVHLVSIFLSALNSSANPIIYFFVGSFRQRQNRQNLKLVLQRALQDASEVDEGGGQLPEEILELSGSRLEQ
RGS4 act = RGS4 potentiators or activators, primary screen, cell-based, HEK293 M3R inducible RGS4, calcium flux. carbachol calcium flux Fluo4; hits give low values. B-score at 10 µM. hit rate 0.92% among 310,000;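 active = B-score of the integrated calcium signal more than 4 SD below the library mean, with starting fluorescence not abnormally high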;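 note: negative B-score means reduced calcium response which marks RGS4 activation or potentiation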
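Also added: carbachol at ECmax as muscarinic agonist stimulus; Assay system: HEK293 cells with stable M3R and inducible RGS4; Timing: overnight RGS4 induction, 30 min dye load 37 °C, 20 min compound RT; Measured by: Fluo4-AM (2 µM) calcium-flux fluorescence, kinetic read.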
MrgX1 agonist = agonists of human MrgX1 receptor, primary screen, HEK293 cells, Fluo-4 calcium flux; hit rate 0.44% among 310,000; Mas-related G-protein coupled receptor member X1 (Homo sapiens), Q96LB2; Fluo-4 calcium fluorescence, agonist mode; hits give high values; B-score at 10 µM;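 active = calcium response B-score plate-corrected fluorescence ratio at least 3 library SD, with starting fluorescence B-score inside 5 SD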
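System: HEK293 cells stably expressing human MrgX1 receptor; Dosing: test compound in the initial addition of three; Schedule: overnight plating, then 30 min 37 °C plus 30 min room-temperature dye loading; Detection: kinetic calcium dye fluorescence, Fluo-4 NW; Controls: per-plate positive and negative controls for Z′ factor.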
MrgX1 antagonist = antagonists of human MrgX1 receptor, primary screen, HEK293 cells, Fluo-4 calcium flux; Mas-related G-protein coupled receptor member X1 (Homo sapiens), Q96LB2; BAM8-22 antagonism; hits give low values; B-score at 10 µM; hit rate 1.3% among 310,000; AID 588676, 2011;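 active = calcium-response B-score plate-corrected more than 3 library SD below zero, starting fluorescence within 5 deviations, no agonist response on first addition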;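 note: peak minus trough fluorescence over baseline after final BAM8-22 challenge near maximal dose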
RGS4 block = RGS4 inhibitors, primary screen, cell-based, HEK293 M3R inducible RGS4, calcium flux; Fluo-4 calcium flux; hits give high values; triggered by carbachol at its EC20; B-score at 10 µM; hit rate 0.45% among 310,000; AID 463165, 2010;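 active = B-score, a plate-corrected calcium signal, over three deviations above library mean, with baseline fluorescence within five deviations of library mean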;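 note: RGS4 expression induced by doxycycline in cells with stable M3 receptor; B-score is computed from the integrated fluorescence ratio over baseline after carbachol; higher B-score means a larger calcium signal and so more RGS4 inhibition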
Target sequence (P49798 whole entry, looked up): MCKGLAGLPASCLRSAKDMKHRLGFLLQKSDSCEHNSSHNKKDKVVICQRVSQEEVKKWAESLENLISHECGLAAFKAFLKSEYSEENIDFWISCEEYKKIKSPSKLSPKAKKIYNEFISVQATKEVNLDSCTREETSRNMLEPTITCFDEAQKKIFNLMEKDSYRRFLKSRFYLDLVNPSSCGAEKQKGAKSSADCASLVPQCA
RGS4 act valid = reduced carbachol calcium response, RGS4-induced M3R cells, confirmation, RGS4 activator project, cell-based, HEK293 M3R/RGS4 inducible, calcium flux, duplicate; shares compounds with RGS4 act; carbachol calcium flux Fluo4; inhibition, % at 10 µM; hit rate 89% among 1,100; AID 602282, 2012;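 active = inhibition above 3 SD of the buffer control wells, cut at about 41% in these data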;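 note: signal is the integrated peak-minus-minimum Fluo4 fluorescence over baseline ratio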
RGS4 act ctr = RGS4 activator counter-screen hit in non-induced cells; shares compounds with RGS4 act; HEK293 M3R non-induced RGS4, Fluo4 calcium flux; after carbachol challenge at its EC90; inhibition, % at 10 µM; hit rate 82% among 1,100; AID 602283;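 active = inhibition exceeding 3 SD of buffer-only control wells, cut at about 26% in these data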;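 note: percent drop in integrated peak-minus-baseline over baseline Fluo4 ratio after carbachol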
RGS4 block valid = enhanced carbachol calcium response, M3R/RGS4 cells, RGS4 inhibitor project, cell-based, validation screen, HEK293 M3R/RGS4, calcium flux | hit rate 65% among 1,700 | shares compounds with RGS4 block | carbachol calcium Fluo-4 fluorescence; carbachol added at its EC20; 0 = buffer wells, 100 = carbachol control | calcium response, % at 10 µM;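 active = duplicate-averaged calcium response above the buffer-only control mean plus 5 SD of those controls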;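 note: integrated fluorescence ratio F max minus min over baseline F0; higher response in RGS4-induced cells means RGS4 inhibition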
RGS4 uninduced = carbachol calcium response in non-induced M3R cells, confirmation, counter-screen for RGS4 inhibitor project, cell-based, HEK293 M3R | shares compounds with RGS4 block | carbachol calcium Fluo-4; submaximal (EC20) carbachol stimulus; buffer wells 0%, carbachol control wells 100% | activity (percent), % at 10 µM | hit rate 20% among 1,900 | AID 493000, 2010; call rule not given here;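 note: RGS4 induction absent so cells express M3R without RGS4; higher means more calcium signal and flags a non-specific hit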
M3R basal Ca ctr = second counter-screen for RGS4 inhibitors: non-induced cells without carbachol; shares compounds with RGS4 block; HEK293 M3R/RGS4 non-induced, Fluo-4 calcium, no carbachol; normalised: buffer wells 0%, carbachol wells 100%; calcium response (agonist-mode artifact), % at 10 µM; hit rate 22% among 1,900; AID 493001;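 active = duplicate-averaged calcium rise in uninduced cells above buffer wells' mean plus 5 SD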
MrgX1 ag reconf = MrgX1 receptor agonists, duplicate retest, confirmation, HEK293 cells, Fluo-4 calcium flux; shares compounds with MrgX1 agonist; Fluo-4 calcium fluorescence, FDSS; hit rate 78% among 600; activation, % at 10 µM;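 active = calcium signal rise, corrected for plate position, at least 3 library SD high, with starting brightness within 5 such deviations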
HEK293 Ca flux = nonspecific calcium signal in parental HEK293, confirmation, counter-screen for MrgX1 antagonist project, parental HEK293 cells, Fluo-4 calcium flux. shares compounds with MrgX1 antagonist. Fluo-4 calcium fluorescence, FDSS. fluorescence ratio F(max-min)/F0 at 10 µM. hit rate 2% among 4,000;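 active = duplicate-averaged calcium fluorescence ratio at least three times the standard deviation of buffer wells, a nonspecific response in parental cells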
HEK293 Ca counter = calcium response in parental HEK293 cells, primary screen, counter-screen for MrgX1 allosteric activator project, cell-based, Fluo-4 calcium flux, duplicate. shares compounds with MrgX1 antagonist. fluorescence ratio F(max-min)/F0 at 10 µM. hit rate 0.4% among 4,000. AID 624114, 2012. Fluo-4 fluorescence ratio; hits give high values;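 active = calcium fluorescence ratio, averaged over duplicates, at least 3 SD of the buffer-well ratio, meaning a nonspecific response in receptor-free cells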;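 note: untransfected parental HEK293 lacking MrgX1 used as counterscreen for MrgX1 allosteric activators; fluorescence change taken during the second addition on a kinetic imager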
HEK293 Ca cntr2 = calcium response in parental HEK293 cells, primary screen, counter-screen for MrgX1 agonist project, cell-based, Fluo-4 calcium flux, duplicate, agonist mode; shares compounds with MrgX1 antagonist; fluorescence ratio F(max-min)/F0 at 10 µM; hit rate 8.7% among 4,000; Fluo-4 calcium fluorescence (FDSS); hits give high values;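 active = calcium fluorescence ratio at least three times the spread of buffer wells, meaning a non-specific response in parental cells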
* hit, by the source's call; i = inactive; / = no result shown.

SMILES | MrgX1 allo act | RGS4 act | MrgX1 agonist | MrgX1 antagonist | RGS4 block | RGS4 block valid | RGS4 uninduced | M3R basal Ca ctr | others
Cc1nc(Nc2nc3ccccc3o2)nc(C)c1C(=O)Nc1ccc(F)cc1 | i | i | i | i | 4.7* | 7.0%* | i | i
O=C(CSc1nnc(SCc2ccccc2Cl)s1)N/N=C/c1c[nH]c2ccccc12 | i | i | i | i | 6.8* | 14%* | i | i
C/C=C(\C)C(=O)N1CCC(C(=O)c2ccccc2)CC1 | i | i | i | i | i | / | / | /
CC(C)(CC(=O)O)CC(=O)N1CCN(c2cc(C(F)(F)F)nc3ccccc23)CC1 | i | i | i | i | 5* | i | i | i
O=C(COC(=O)c1cnccn1)Nc1ncc(Cl)cc1Cl | i | i | i | i | i | / | / | /
Cc1c(CN2CCC(n3nccc3NC(=O)C3CCOC3)CC2)[nH]c2ccccc12 (configuration not stated) | i | i | i | i | i | / | / | /
C/C(=N\N=C(/N)SC1CC(=O)N(c2cccc(Cl)c2)C1=O)c1cccs1 (configuration not stated) | i | i | i | i | i | / | i | i
CN(C)c1ccc(CNCc2cccnc2)cc1 | i | i | i | i | i | / | / | /
COc1ccc(NC(=O)C(Cc2ccccc2)NC(=O)c2ccco2)cc1OC (configuration not stated) | i | i | i | i | i | / | / | /
CCOC(=O)c1c(NC(=O)C(=O)N/N=C/c2ccc(O)c(OC)c2)sc2c1CCCCC2 | i | i | i | i | 12* | 37%* | 54%* | 18%*
O=C(Nc1ccc(C(=O)NCCCN2CCN(c3ccc(F)cc3)CC2)cc1)C1=CSCCO1 | i | i | i | i | i | / | / | /
COc1ccccc1-c1c(-c2ccc(OCC(=O)NN)cc2O)n[nH]c1C(F)(F)F | i | i | i | i | i | / | i | i
Cc1ccccc1/C=C/C(=O)c1ccc([N+](=O)[O-])o1 | i | i | i | i | 6.7* | 24%* | i | i
O=S(=O)(Nc1ccc(O)c2ccccc12)c1ccc(F)cc1 | i | i | i | i | i | / | / | /
COc1ccc(C(C[N+](=O)[O-])c2c(C)cc3ccccn23)c(OC)c1 (configuration not stated) | i | i | 41* | i | 13* | i | i | i
CCC(C(=O)OCCOCCN(CC)CC)c1ccccc1 (configuration not stated) | i | i | i | i | i | / | / | /
CCCC(=O)Nc1ccc(C=C(C(C)=O)C(C)=O)cc1 | i | i | i | i | 16* | 32%* | 30%* | i
O=C1c2ccccc2S(=O)(=O)c2cc(C(=O)N3CCN(C(=O)c4ccccc4)CC3)ccc21 | i | i | i | i | i | / | / | /
Cc1ccc(C)c(/C=C2\CCn3c2nc2cc(C(=O)O)ccc2c3=O)c1 | i | i | i | i | i | i | i | i
NC(=O)NC(=O)CN1c2cccc3cccc(c23)S1(=O)=O | i | i | i | i | i | / | / | /
O=C(Nc1ccc(-c2ccccc2)cc1)c1ccccc1 | i | i | i | i | i | / | / | /
Clc1ccc(-c2csc(N/N=C\c3cccnc3)n2)cc1 | i | i | i | i | i | / | 65%* | i
Cc1c(C(=O)N(CC(C)C)c2c(N)n(Cc3ccccc3)c(=O)[nH]c2=O)sc2nc3n(c(=O)c12)CCC3 | i | i | i | i | i | / | / | /
O=C(CSc1nnc(COc2ccc(Cl)cc2)o1)NC1CCCCC1 | i | i | i | i | i | / | / | /
Cc1cc(C)nc(/N=C(\N)Nc2ccc(OCc3ccccc3)cc2)n1 | i | -10* | 161* | i | i | / | / | / | RGS4 act valid=87*;RGS4 act ctr=62*;MrgX1 ag reconf=590%*;HEK293 Ca flux=i;HEK293 Ca counter=i;HEK293 Ca cntr2=128*
CCOc1cc(/C=C2\C(=O)ON=C2c2ccccc2)cc(Br)c1O | i | i | 83* | i | i | i | i | 322%* | MrgX1 ag reconf=i;HEK293 Ca flux=i;HEK293 Ca counter=i;HEK293 Ca cntr2=i
CCCCn1c(N)c(N(CC)C(=O)c2cc(S(=O)(=O)N3CCCCCC3)ccc2OC)c(=O)[nH]c1=O | i | i | i | i | i | / | / | /
CN(C)C(CNc1ccc(C(F)(F)F)cc1[N+](=O)[O-])c1ccccc1 (configuration not stated) | i | i | i | i | i | / | / | /

Screening data (PubChem BioAssay)
